# M4 PAM – CHRM4 positive allosteric modulation. P08173. CHO-K1 hM4/Gqi5, Fluo-8 calcium fluorescence, ACh EC20; 0% = ACh EC20, 100% = maximal ACh. activation, % at 3 µM. actives 0.4% (n = 360,000). AID 624126;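 active means activation above its plate's cutoff, the mean activation of sample wells plus 3 SD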
# CHRM4 antagonist – CHRM4 antagonism in calcium assay; CHO-hM4 cells, ACh EC80, Fluo-8 calcium fluorescence; inhibition, % at 3 µM; actives 0.73% (n = 360,000); AID 624125;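 active means inhibition above its plate's cutoff, the mean inhibition of sample wells plus 3 SD, cut at about 27% in these data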;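 further: 0% = acetylcholine EC80 with DMSO and 100% = DMSO without agonist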
# CHRM5 agonist – CHRM5 agonism in calcium assay; P08912; CHO-K1 hM5 cells, Fluo-8 calcium fluorescence; 0% DMSO wells, 100% maximal acetylcholine response; activation, % at 3 µM; actives 0.19% (n = 360,000);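 active means activation above the run's mean over test compounds plus 3 SD, cut at about 23% in these data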;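 further: signal is peak over basal fluorescence ratio across the kinetic read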
# Target sequence (P08912 whole entry, looked up): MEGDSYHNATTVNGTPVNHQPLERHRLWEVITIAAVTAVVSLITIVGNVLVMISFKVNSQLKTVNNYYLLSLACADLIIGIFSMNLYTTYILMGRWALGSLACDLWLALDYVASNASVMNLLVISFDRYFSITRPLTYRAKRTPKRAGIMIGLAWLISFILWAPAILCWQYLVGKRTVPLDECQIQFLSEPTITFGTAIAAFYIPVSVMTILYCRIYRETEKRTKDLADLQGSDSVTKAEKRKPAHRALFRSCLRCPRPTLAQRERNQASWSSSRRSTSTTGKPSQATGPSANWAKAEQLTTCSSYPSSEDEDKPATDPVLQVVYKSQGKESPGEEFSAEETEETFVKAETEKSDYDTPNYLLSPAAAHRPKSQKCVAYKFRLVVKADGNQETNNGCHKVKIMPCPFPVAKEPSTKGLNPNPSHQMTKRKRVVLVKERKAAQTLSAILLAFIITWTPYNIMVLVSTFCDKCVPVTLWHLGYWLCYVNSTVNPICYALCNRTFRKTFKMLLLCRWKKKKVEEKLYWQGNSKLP
# M5 antag – blocks acetylcholine activation of human M5 receptor | inhibition, % at 3 µM | actives 0.59% (n = 360,000) | CHO-hM5 cells, Fluo-8 calcium fluorescence, ACh EC80 | P08912 | AID 624040;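 active means inhibition above a per-plate cutoff, the mean of that plate's test compounds plus 3 SD, cut at about 27% in these data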;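 further: 0% = acetylcholine EC80 with DMSO and 100% = DMSO without agonist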
# M5 PAM – CHRM5 positive allosteric modulation. P08912. CHO-K1 hM5, Fluo-8 calcium, ACh EC20 PAM; 0% = ACh EC20, 100% = ACh EC100. activation, % at 3 µM. actives 0.3% (n = 360,000). AID 624038;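 active means activation above the run cutoff, the mean activation of all test compounds plus 3 SD, cut at about 18% in these data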
#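 Measured by: Fluo-8 calcium fluorescence; material: human M5 receptor in CHO-K1 cells; schedule: Post-acetylcholine fluorescence recording 140 s; benchmarks: low control EC20 acetylcholine (0%), high control EC100 acetylcholine (100%); read-out: Max/basal fluorescence ratio as % of EC20–EC100 ACh window; compound: single dose, 3 µM nominal final test concentration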
# CHRM4 agonist – CHRM4 agonism in calcium assay; CHO-K1 hM4/Gqi5, Fluo-8 calcium fluorescence; vehicle 0%, full acetylcholine response 100%; actives 0.14% (n = 360,000); P08173; activation, % at 3 µM;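 active means activation above the run mean over all test wells plus 3 SD, cut at about 32% in these data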;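 further: peak over basal fluorescence ratio per well then scaled between controls; 0% = DMSO wells and 100% = acetylcholine at EC100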
# Numbers without * were called inactive. A selection: hits, their analogues and other compounds. The true share with any hit is near 1.9%.
SMILES,M4 PAM,CHRM4 antagonist,CHRM5 agonist,M5 antag,M5 PAM,CHRM4 agonist
CCN(CC)CCNC(=O)c1ccc(NC(=O)c2ccc(Cl)c(S(=O)(=O)N3CCCCCC3)c2)cc1,-46,70*,-19,79*,-33,1
COc1ccc(/C=N/NC(=O)c2ccc3ccccc3c2)cc1OS(=O)(=O)c1ccc(NC(C)=O)cc1,-17,28*,1,13,-17,16
c1ccc(-c2csc(Nc3ccccn3)n2)cc1,4,0,13,-8,14,-1
C[C@H]1CC[C@@]2(O[C@@H](CCO)C[C@@H](O)[C@@H]2O)O1,14,3,4,-1,1,1
Cc1cccc(C)c1NC(=O)C1(C)CSCC(=O)N1CCc1ccccc1F (centres undefined),10,-15,3,-9,3,7
CC(NCc1ccc(S(N)(=O)=O)cc1)C(=O)NCc1ccccc1 (centres undefined),0,8,-1,6,4,0
COc1ccc(C(=O)NNC(=S)NC(=O)c2ccc(F)cc2)cc1Br,-19,15,68*,2,-28,93*
COc1ccc(CCn2c(=O)[nH]c3cc(C(=O)NCCN4CCOCC4)ccc3c2=O)cc1OC,29*,21,-1,-6,12,4
CCn1c(SCC(=O)Nc2ccc3c(c2)OCCO3)nnc1C1CC1,0,-3,-3,-6,10,1
CCNC(=S)NNC(=O)CC(C)C,-3,0,-2,-6,7,1
CC(C)(C)NC(=O)C(c1cccs1)N(C(=O)c1csnn1)c1cccc(F)c1 (centres undefined),0,-8,-3,-7,-5,1
Cn1nc(C(C)(C)C)c([N+](=O)[O-])c1C(=O)Nc1ccccc1,4,-5,0,15,-15,3
CC(C)C(NC(=O)OCc1ccccc1)C(=O)NC1CCCCC1 (centres undefined),31*,3,1,9,2,2
NCCC(=O)N1c2ccccc2Sc2ccc(Cl)cc21,-14,38*,-20,61*,-33,14
Cc1ccc2c(c1)C(=O)N1[C@H]3c4cc(C)ccc4OC[C@@H]3[C@H](c3ccccc3)[C@]1(C)C(=O)N2,-15,29*,-4,10,-18,1
Cn1ncc([N+](=O)[O-])c1C(=O)N/N=C/c1ccc(F)cc1,31*,7,1,-8,3,1
Cc1ccc2cc(CCNC(=O)Cc3cccs3)c(=O)[nH]c2c1,2,-8,3,1,1,1
CC1(C)CC(=O)C2=C(C1)OC(N)=C(C#N)C2c1cccs1 (centres undefined),-8,6,-1,1,-6,0
Cc1ccc(CNC(=O)C2=CCN(S(=O)(=O)c3ccc(C)cc3)CC2)cc1,-6,-4,0,4,-10,6
Cn1cc(-c2csc(C(O)c3ccccc3)n2)cn1 (centres undefined),6,-1,1,7,0,1
C=CC(O)(C#CCN(CC)CC)c1ccccc1 (centres undefined),-15,12,-6,15,-23,1
CCCCCc1ccc(OCCOCCn2c[n+](C)c3ccccc32)c(CCCCC)c1,-19,58*,-10,21,-10,2
CCOC(=O)N1CCN(C(=O)c2ccc3c(c2)NC(=O)C(N2CCOCC2)S3)CC1 (centres undefined),12,-16,-2,2,19*,2
CS(=O)(=O)N1CCCC(c2nc(-c3ccc(S(=O)(=O)NCc4ccccc4)cc3)no2)C1 (centres undefined),-28,33*,12,29*,-16,26
O=C(O)/C=C/c1cn(-c2ccccc2)nc1-c1cccc([N+](=O)[O-])c1,3,-3,-1,-1,1,0
SMILES,M4 PAM,CHRM4 antagonist,CHRM5 agonist,M5 antag,M5 PAM,CHRM4 agonist
COc1ccc(CN(C)C(=O)c2ccc(NS(=O)(=O)c3ccc(F)cc3)cc2)c(OC)c1,-9,13,1,3,-9,3
O=C(NCc1ccc(F)c(F)c1)c1cccc2c(-c3cccnc3)coc12,-7,2,6,13,-13,17
COc1ccc(OC)c(-n2c(SCC(=O)NCc3ccco3)nnc2-c2c[nH]c3ccccc23)c1,-12,40*,-1,-4,-5,0
N#CCC(=O)N1CCN(C(c2ccccc2)c2ccccc2)CC1,-8,5,-16,12,-7,-1
CC(C)NC(=O)NC(=O)CSc1ccc(S(=O)(=O)N2CCOCC2)cn1,21*,-9,-2,3,-4,1
O=C1CSC(=Nc2cccc(C(=O)O)c2)N1,15*,-4,6,7,-4,1
CCc1cc(CNC(=O)C2CCC(=O)N(CCc3ccc(OC)cc3)C2)on1 (centres undefined),0,7,-4,28*,-14,1
CC(C)(C)c1ccc(NC(=O)c2cc[n+]([O-])cc2)cc1,1,0,-2,17,0,1
CCOC(=O)/C(=C/c1ccc(Cl)cc1)NC(=O)c1ccco1,24*,-12,-5,-2,14,2
c1ccc2c(c1)CCc1ccccc1C2=C1CCNCC1,-61,99*,-19,99*,-32,2
CC[C@H](C)Cc1cn([C@@H](CCCCN)C(=O)NCCCCCCCCCCC(=O)N2CCNCC2)nn1,3,-5,-10,3,7,0
COc1ccccc1CNC(=O)c1c(N)n(CCCN2CCOCC2)c2nc3ccccc3nc12,-10,34*,5,25,-12,32
CCN(CC)c1ccc(C=C2C(=O)OC3(CCCCC3)OC2=O)cc1,9,-3,-3,10,-2,0
COc1ccc(-c2cc(NC=O)c3ncc(-c4cccc(C(=O)N(C)C)c4)n3c2)cn1,4,2,0,0,-1,3
COc1cccc(NC(=O)C2(C)CCN2C(=O)CC2CCCC2)c1 (centres undefined),-2,2,0,-4,1,0
O=C(N/N=C/c1cn(-c2cccs2)nc1-c1ccccc1)c1ccccc1O,-14,15,2,28*,-17,12
COc1ccc(C(CNS(=O)(=O)c2ccc(C)cc2)N2CCN(C)CC2)cc1 (centres undefined),8,-8,-5,6,-4,1
CCCc1cc(=O)[nH]c(SCC(=O)NC2(C#N)CCCCC2)n1,23*,-11,0,1,9,0

# Assay outcomes (PubChem BioAssay)
